Experiments:
[1] = substrate: C=CCSS/C=C/C[S+]([O-])CC=C; test: Kcat value determined against Trypanothione reductase (TR) by oxidation of NADPH; conditions: Trypanosoma cruzi
Method in brief: (§1)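 T. cruzi trypanothione reductase, recombinant, with NADPH and ajoene as substrate in TR assay buffer (40 mM Hepes, 1 mM EDTA, pH 7.5) at 25 °C. NADPH oxidation followed as absorbance decrease at 340 nm. Controls held only NADPH and enzyme, giving the intrinsic oxidase activity.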

[2] = substrate: C=CCSS/C=C\C[S+]([O-])CC=C; test: (§2) Km value determined against Trypanothione reductase (TR); conditions: Trypanosoma cruzi; method in brief: as §1
[3] = substrate: C=CCSS/C=C/C[S+]([O-])CC=C; test: as §2; conditions: Trypanosoma cruzi; method in brief: as §1
[4] = substrate: C=CCSS/C=C\C[S+]([O-])CC=C; test: Km value determined against Trypanothione reductase (TR) by oxidation of NADPH; conditions: Trypanosoma cruzi
[5] = substrate: C=CCSS/C=C\C[S+]([O-])CC=C; test: (§3) Km value determined against human Glutathione reductase (GR) by oxidation of NADPH
Method in brief: (§4)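 Recombinant human glutathione reductase in GR assay buffer (phosphate, 200 mM KCl, 1 mM EDTA, pH 6.9) at 25 °C with 150 μM NADPH and ajoene or DATS as substrate. NADPH consumption read at 340 nm. Where GSH is present, it is added to the mixture. Controls held NADPH and enzyme only (intrinsic oxidase activity).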

[6] = substrate: C=CCSS/C=C/C[S+]([O-])CC=C; test: as §3; method in brief: as §4
[7] = substrate: C=CCSSSCC=C; test: as §3; method in brief: as §4

B1: Trypanothione reductase (Trypanosoma cruzi), P28593 (protein)
chain: MMSKIFDLVVIGAGSGGLEAAWNAATLYKKRVAVIDVQMVHGPPFFSALGGTCVNVGCVPKKLMVTGAQYMEHLRESAGFGWEFDRTTLRAEWKKLIAVKDEAVLNINKSYEEMFRDTEGLEFFLGWGSLESKNVVNVRESADPASAVKERLETENILLASGSWPHMPNIPGIEHCISSNEAFYLPEPPRRVLTVGGGFISVEFAGIFNAYKPKDGQVTLCYRGEMILRGFDHTLREELTKQLTANGIQILTKENPAKVELNADGSKSVTFESGKKMDFDLVMMAIGRSPRTKDLQLQNAGVMIKNGGVQVDEYSRTNVSNIYAIGDVTNRVMLTPVAINEAAALVDTVFGTNPRKTDHTRVASAVFSIPPIGTCGLIEEVASKRYEVVAVYLSSFTPLMHNISGSKYKTFVAKIITNHSDGTVLGVHLLGDNAPEIIQGVGICLKLNAKISDFYNTIGVHPTSAEELCSMRTPSYYYVKGEKMEKPSEASL
Q: For B1, which Km [1] is on record?
A: The Km was > 2000 µM.

Q: What about the Km [2] of the same protein?
A: Its Km is ≥ 2000 µM.

Q: What about the Km [3] of the same protein?
A: The Km was > 2000 µM.

Q: What about the Km [4] of the same protein?
A: The Km was > 2000 µM.

B2: Glutathione reductase, mitochondrial (Homo sapiens), P00390 (protein)
chain: MALLPRALSAGAGPSWRRAARAFRGFLLLLPEPAALTRALSRAMACRQEPQPQGPPPAAGAVASYDYLVIGGGSGGLASARRAAELGARAAVVESHKLGGTCVNVGCVPKKVMWNTAVHSEFMHDHADYGFPSCEGKFNWRVIKEKRDAYVSRLNAIYQNNLTKSHIEIIRGHAAFTSDPKPTIEVSGKKYTAPHILIATGGMPSTPHESQIPGASLGITSDGFFQLEELPGRSVIVGAGYIAVEMAGILSALGSKTSLMIRHDKVLRSFDSMISTNCTEELENAGVEVLKFSQVKEVKKTLSGLEVSMVTAVPGRLPVMTMIPDVDCLLWAIGRVPNTKDLSLNKLGIQTDDKGHIIVDEFQNTNVKGIYAVGDVCGKALLTPVAIAAGRKLAHRLFEYKEDSKLDYNNIPTVVFSHPPIGTVGLTEDEAIHKYGIENVKTYSTSFTPMYHAVTKRKTKCVMKMVCANKEEKVVGIHMQGLGCDEMLQGFAVAVKMGATKADFDNTVAIHPTSSEELVTLR
Q: What does the source list for B2?
A: Km [5]: 380 µM; Km [6]: 800 µM; Km [7]: 160 µM

Source: ChEMBL document CHEMBL1132562, “Ajoene is an inhibitor and subversive substrate of human glutathione reductase and Trypanosoma cruzi trypanothione reductase: crystallographic, kinetic, and spectroscopic studies” (J Med Chem, 1999)
